HSF1 inh: HSF1 inhibitors in luciferase reporter cells, primary screen, cell-based, NIH3T3, luminescence; NIH3T3-HGL HSE-luciferase, MG132-induced, luminescence 8 h; active compounds read low; activity change, negative = inhibition, % at 7.5 µM (by protocol); hit rate 0.77% among 300,000;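 active means more than half of replicate wells show activity change below -50%, luminescence cut by over half; inconclusive means some wells, but at most half, below -50%; inactive means no replicate well below -50%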;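 further: luciferase reports HSF-1 transcriptional activity via heat shock element; 0% = median of DMSO wells and -100% = zero luminescence signal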
HSF1 activator: HSF-1 activators, primary screen, NIH3T3-HGL cells, MG132 stress, luminescence, single point; NIH3T3-HGL HSF-1 luciferase reporter, 8 h; 100% = twice DMSO control signal; hit rate 1.7% among 300,000; activation, % at 9 µM;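 active means mean replicate activation of at least 50% with a set share of replicates each reaching 50%; inconclusive means only one of those two conditions met; inactive means mean below 50% and too few replicates reaching it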;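 further: 0% = median of the neutral control wells and 100% = twice that signal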
Hsp70 activator: Hsp70 transcriptional activators, primary screen, cell-based, HeLa, Hsp70 promoter luciferase, luminescence, 10 µM; activation, % at 10 µM; AID 1203, 2008; hit rate 0.04% among 200,000; HeLa Hsp70 promoter luciferase reporter; scaled: vehicle 0, proteasome-inhibitor control 100%;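 active means activation above the mean across all tested compounds plus 3 SD, cutoff set per campaign, cut at about 5.5% in these data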;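 further: 100% = MG132 at 30 µM as the positive control and 0% = DMSO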
Lmaj promast: Leishmania major promastigote growth inhibition, primary screen | inhibition, % at 10 µM | Leishmania major promastigotes, resazurin fluorescence viability | hit rate 9% among 200,000; in the data active means inhibition above about 50%;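 further: promastigotes grown with compound for 44 hours at 28 °C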
T cruzi repl: inhibitors of intracellular T. cruzi growth, primary screen, luminescence, NIH3T3 host cells; T. cruzi beta-gal in NIH3T3, 90 h; inhibition, % (no concentration beside the values); hit rate 1.4% among 300,000; AID 1885, 2009;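 active means mean inhibition across valid replicates above about 55%, limit read from the data; inconclusive means mean below that limit but half or more replicates reach it; inactive means mean below it, under half of replicates reach it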;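 further: signal also drops with host cell toxicity which is not excluded here; 0% = plate median of DMSO wells and 100% = zero luminescence signal; higher percent means less beta-gal luminescence so fewer parasites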
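Incubation – ≥90 h infection period, 3 h prior cell attachment · System – NIH/3T3 fibroblasts plus reporter T. cruzi · Doses – compound pinned at 50 nL/well, DMSO · Read-out basis – percent inhibition of parasite-derived β-gal signal · Signal – luminescent β-galactosidase signal after 60 min lysis · Also added – 5000 T. cruzi trypomastigotes/well · Medium – Low-serum DMEM with 2% FBS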
Active calls of the source: *; ? = inconclusive; nt = not tested or not shown. The entries come from a sample that favours hits as a whole.

SMILES | HSF1 inh | HSF1 activator | Hsp70 activator | Lmaj promast | T cruzi repl
Cc1ccc(NC(=O)C(C)OC(=O)/C=C/c2ccccc2)cc1 (stereo not given) | 5 | 4 | nt | nt | 1
CC(=O)Nc1ccc(N(C(=O)Cc2c[nH]c3ccccc23)C(C(=O)NC2CCCCC2)c2ccco2)cc1 (stereo not given) | 0 | -2 | 0 | 60* | -4
Cc1onc(-c2ccccc2)c1C(=O)Nc1sc2c(c1C(N)=O)CCC2 | -59* | -66 | 0 | 24 | 24
O=C(Cn1cccc1C(=O)c1ccccc1)NCc1ccc2c(c1)OCO2 | -1 | 3 | 0 | 2 | -4
COc1ccc(CN2CCCC(C(=O)c3ccc(SC)cc3)C2)cc1Cn1cccn1 (stereo not given) | -11 | -35 | -1 | 90* | 27
CCOC(=O)CSc1cccc2cccnc12 | 17 | 46 | 0 | 91* | 27
CC(=O)Nc1ccc(NC(=O)CSc2cn(CC(=O)N3CCOCC3)c3ccccc23)cc1 | -69* | -76 | nt | nt | -17
Cc1ccc(CNC(=O)CNC(=O)[C@@H]2Cc3ccccc3CN2C(=O)OC(C)(C)C)cc1 | 3 | 7 | nt | nt | 9
Cc1ccc(OCc2ccc(C(=O)Nc3nccs3)o2)cc1 | 36 | 60* | 1 | -2 | -1
Cc1noc(C)c1S(=O)(=O)N1CCC(C(=O)N2CCC(N3CCCCC3)CC2)CC1 | -6 | 6 | nt | -5 | 10
CCOC(=O)N1CCN(S(=O)(=O)c2cc(OCC(=O)NC3CCCCC3)c(C)cc2Cl)CC1 | -2 | -2 | 0 | 64* | 20
CCOc1ccc(S(=O)(=O)NCCC(=O)NCC2(N3CCCCC3)CCCCC2)cc1 | -9 | 1 | nt | nt | -4
O=C(O)/C=C/C(=O)N1Cc2cc3ccccc3nc2C1 | 3 | -2 | nt | nt | -1
CN(C1CCCC1)C1CCN(C(=S)Nc2cc(F)cc(F)c2)CC1 | 1 | -2 | 0 | 77* | 18
O=C(NCCN1CCN(C(=O)c2ccc(Br)cc2)CC1)c1ccc(Br)cc1 | 42 | 68* | nt | nt | 4
CN(C)c1ccc(CNCCC(Cc2ccccc2)c2ccco2)cc1 (stereo not given) | -4 | 5 | nt | nt | 61*
COc1ccc(CC(=O)N2CCN=C2SCc2cccc([N+](=O)[O-])c2)cc1 | -2 | 22 | 0 | 15 | 2
CCC(c1nnnn1CCc1ccccc1)N(Cc1ccco1)Cc1cc2cccc(C)c2[nH]c1=O (stereo not given) | 68 | 90* | 0 | 99* | 44
COc1ccc(C(=O)Nc2cc(C)on2)cc1S(=O)(=O)N1CC(c2ccccc2)CC1=O (stereo not given) | -3 | 5 | 0 | 0 | 2
O=C(CN(C(=O)c1csnn1)c1ccc(Br)cc1)NC1CCCCC1 | 1 | 7 | nt | nt | -1
CSc1ccccc1C(=O)NCCOc1ccccc1C | 4 | 28 | 0 | 0 | 2
CCCc1nnc(NC(=O)CCC(=O)N2CCN(C3c4ccccc4-c4ccccc43)CC2)s1 | -1 | 0 | 0 | -6 | 13
O=C(N/N=C/c1cc([N+](=O)[O-])ccc1O)C1C2CCCCC21 (stereo not given) | 1 | 4 | 0 | 92* | -15
O=C(CCc1ccccc1)N=C1SC2CS(=O)(=O)CC2N1c1ccccc1 (stereo not given) | -2 | 1 | nt | nt | -1
COc1cc(CNCCCN2CCOCC2)cc(Br)c1OCC(=O)N1CCCCC1 | -1 | -1 | 0 | -4 | 49
SMILES | HSF1 inh | HSF1 activator | Hsp70 activator | Lmaj promast | T cruzi repl
C/C=C/c1ccc(OCC(=O)Nc2ccc(OC)c(OC)c2)c(OC)c1 | -69* | -74 | 0 | 15 | 9
CCOC(=O)CNC(=S)N(CCCN1CCCCC1)Cc1cccs1 | 6 | 23 | 0 | 19 | -10
CCC(CO)NC1=CC(=O)CCC1 (stereo not given) | -8 | -10 | 0 | -8 | -16
CN(Cc1nc(-c2ccccc2)no1)C(=O)c1ccc2c(c1)OCO2 | -59* | -62 | nt | nt | -5
C=CCn1c(-c2cc(-c3ccccc3)sc2N)n[nH]c1=S | 146 | 174* | nt | nt | 6
COc1cccc(-c2nnc(-c3ccc(C)o3)o2)c1 | 28 | 63* | 0 | 0 | -25
Cc1ccc(C(=O)N2CCCc3ccccc32)c(F)c1F | -6 | 13 | nt | nt | 1
CN(C)S(=O)(=O)c1cccc(NC(=O)CN2C(=O)NC(Cc3c[nH]c4ccccc34)C2=O)c1 (stereo not given) | -3 | 3 | 0 | -4 | -26
CSCCC(C(=O)OC1CCOC1=O)N1C(=O)c2ccccc2C1=O (stereo not given) | -9 | 1 | 0 | -1 | -7
COc1ccc(CCNC(=O)NCCc2c[nH]c3ccccc23)cc1OC | -5 | -24 | nt | nt | -15
COc1ccc(S(=O)(=O)N(CC(=O)N2CCCCCC2)c2ccccc2OC)cc1 | -3 | -10 | nt | nt | 4
CN(C)C(=O)C1C2NC(=S)N(c3cccc(Cl)c3)C1(C)Oc1ccc(Cl)cc12 (stereo not given) | 44 | 44 | 0 | 7 | -9
CCOC(=O)c1nnn(CC(=O)N2N=C(c3ccc(Cl)cc3)CC2c2ccc(OC)cc2)c1C(=O)OCC (stereo not given) | -5 | -3 | 0 | 3 | 14
Cc1cc(N)ccc1N1CCCC1 | -7 | -3 | 0 | 58* | 21
O=C(CN1CCN(Cc2ccccc2)CC1)Nc1ccc([N+](=O)[O-])cc1C(=O)Nc1ccccc1F | -3 | 7 | 0 | 99* | 45
Cc1ccn2cc(-c3cccc(NC(=O)c4ccccc4)c3)nc2c1 | 11 | 14 | 0 | 72* | 22
COc1ccc(Nc2nc(-c3ccccc3)nc3ccccc23)cc1 | 0 | 4 | nt | nt | 42
O=C(Nc1ccc2c(c1)OCO2)N1CCN(c2ccccc2Cl)CC1 | -12 | 3 | 0 | 80* | -13
Cc1cc(C)nc(SCC(=O)Nc2nc(-c3ccccc3)c(-c3ccccc3)o2)n1 | -3 | 6 | 0 | -7 | 15
COc1ccc2cc3cc(C(=O)NC(C)C)oc3nc2c1 | 17 | 30 | 0 | 89* | 16
Clc1cc(Br)ccc1OCCOCCN1CCOCC1 | -2 | -2 | 0 | 96* | 44
CN(Cc1ccccc1)C(=O)c1nn2cccnc2c1Cl | nt | nt | 0 | -6 | -3
COCCCNC(=O)c1cn(CCOC)c(=O)c2c1c1ccccc1n2C | 2 | 5 | nt | nt | -1
Cc1cccc(C(=O)Nc2nnc(S(=O)(=O)N(C)Cc3ccco3)s2)c1 | 4 | 5 | nt | nt | -3
Cc1c(C)c2c(OCC(=O)Nc3cccnc3)cc3c(c2oc1=O)CCC(C)(C)O3 | 2 | 6 | nt | nt | -22
CC(C)(C)NC(=O)CN(C(=O)CCC(=O)Nc1nccs1)c1ccc2c(c1)OCCO2 | -5 | -15 | nt | nt | 0
c1ccc(OCCSc2nc3ccccc3o2)cc1 | -61* | -69 | 0 | -5 | 4
COc1ccc(-n2nnnc2SCc2nc3ccccc3s2)cc1 | 47 | 42 | 0 | 0 | -5

Bioassay records deposited in PubChem BioAssay by several laboratories.
